Laboratory results from ChEMBL document CHEMBL1153763, “Discovering a new analogue of thalidomide which may be used as a potent modulator of TNF-alpha production” (Eur J Med Chem, 2009).

Columns and labels:
HT-29 = test: Cytotoxicity against human HT-29 cells by MTT assay; type: functional, cell-based
DLD-1 = test: Cytotoxicity against human DLD1 cells by MTT assay; type: functional, cell-based
HL-60 [1] = test: Inhibition of okadaic acid-induced TNFalpha production in human HL60 cells at 30 uM after 16 hrs by ELISA relative to control; type: functional; settings: HL-60, 16 h, values are per cent of control
Procedure, shortened: (§1)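 HL-60 cells in RPMI 1640 with 10% fetal bovine serum, 2 mM L-glutamine and penicillin/streptomycin, 37 °C, 5% CO2. Exponential cells (5×10^5 cells/mL) given 50 nM okadaic acid plus compound (30 µM) for 16 h. Cell number and morphology checked microscopically. Supernatant TNF-α measured by human TNF-α ELISA, expressed as % of okadaic acid-only treatment (100%). At least three experiments, triplicate means.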

HL-60 [2] = test: Enhancement of 12-O-tetradecanoylphorbol-13-acetate-induced TNFalpha production in human HL60 cell at 30 uM after 16 hrs by ELISA relative to control; type: functional
Procedure, shortened: as §1, with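 “co-treated with 10” for “given 50”, “TPA” for “okadaic acid”, “TPA-only” for “okadaic acid-only”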

ST486 = test: Cytotoxicity against human ST486 cells by MTT assay; type: functional, cell-based
HL-60 [3] = test: Cytotoxicity against human HL60 cells by MTT assay; type: functional, cell-based
HUVEC = test: Cytotoxicity against HUVEC by MTT assay; type: cell-based; settings: Homo sapiens

Compound `CN(C)CCN1C(=O)CCC(N2C(=O)c3ccccc3C2=O)C1=O` (stereo unspecified) has an IC50 (HT-29) of over 50 µM, an IC50 (DLD-1) of over 50 µM and a response, % of control at 30 µM (HL-60 [1]) of 93%. The Activity (HL-60 [2]) was 125%, the IC50 (ST486) was over 50 µM and the IC50 (HL-60 [3]) was over 50 µM. It also gave an IC50 (HUVEC) of over 50 µM.
Work on `CN(C)CCN1C(=O)CCC(n2c(=O)c3cc4c(=O)n(C5CCC(=O)N(CCN(C)C)C5=O)c(=O)c4cc3c2=O)C1=O` (stereo unspecified) yielded an IC50 (HT-29) of over 50 µM, an IC50 (DLD-1) of over 50 µM and a response, % of control at 30 µM (HL-60 [1]) of 77%. The Activity (HL-60 [2]) was 138%, the IC50 (ST486) was over 50 µM and the IC50 (HL-60 [3]) was over 50 µM. For the same compound, the IC50 (HUVEC) was over 50 µM.
`CN(CCN1C(=O)CCC(N2C(=O)c3ccccc3C2=O)C1=O)CCN1C(=O)CCC(N2C(=O)c3ccccc3C2=O)C1=O` (stereo unspecified) gave an IC50 (HT-29) of over 50 µM, an IC50 (DLD-1) of over 50 µM and a response, % of control at 30 µM (HL-60 [1]) of 99%. For the same compound, the Activity (HL-60 [2]) was 159%, the IC50 (ST486) was over 50 µM and the IC50 (HL-60 [3]) was over 50 µM. For the same compound, the IC50 (HUVEC) was over 50 µM.
Work on `O=C1CCC(N2C(=O)c3cccc4cc([N+](=O)[O-])cc(c34)C2=O)C(=O)N1` (stereo unspecified) yielded an IC50 (HT-29) of over 50 µM, an IC50 (DLD-1) of over 50 µM and a response, % of control at 30 µM (HL-60 [1]) of 47%. It also gave an Activity (HL-60 [2]) of 248%, an IC50 (ST486) of over 50 µM and an IC50 (HL-60 [3]) of over 50 µM. It also gave an IC50 (HUVEC) of over 50 µM.
With `CN(C)CCN1C(=O)CCC(N2C(=O)c3cccc4cccc(c34)C2=O)C1=O` (stereo unspecified) the IC50 (HT-29) was over 50 µM, the IC50 (DLD-1) was over 50 µM and the response, % of control at 30 µM (HL-60 [1]) was 91%. It also gave an Activity (HL-60 [2]) of 107%, an IC50 (ST486) of over 50 µM and an IC50 (HL-60 [3]) of over 50 µM. For the same compound, the IC50 (HUVEC) was over 50 µM.
`CN(C)CCN1C(=O)CCC(N2C(=O)c3cccc4cc([N+](=O)[O-])cc(c34)C2=O)C1=O` (stereo unspecified) showed an IC50 (HT-29) of over 50 µM, an IC50 (DLD-1) of over 50 µM and a response, % of control at 30 µM (HL-60 [1]) of 48%. For the same compound, the Activity (HL-60 [2]) was 124%, the IC50 (ST486) was over 50 µM and the IC50 (HL-60 [3]) was over 50 µM. It also gave an IC50 (HUVEC) of over 50 µM.
`Nc1cc2c3c(cccc3c1)C(=O)N(C1CCC(=O)NC1=O)C2=O` (stereo unspecified) gave an IC50 (HT-29) of over 50 µM, an IC50 (DLD-1) of over 50 µM and a response, % of control at 30 µM (HL-60 [1]) of 46%. For the same compound, the Activity (HL-60 [2]) was 138%, the IC50 (ST486) was over 50 µM and the IC50 (HL-60 [3]) was over 50 µM. The IC50 (HUVEC) was over 50 µM.
Work on `NC(=O)CCC(C(=O)O)N1C(=O)c2cc3ccccc3cc2C1=O` (stereo unspecified) yielded an IC50 (HT-29) of over 50 µM, an IC50 (DLD-1) of over 50 µM and a response, % of control at 30 µM (HL-60 [1]) of 60%. The Activity (HL-60 [2]) was 258%, the IC50 (ST486) was over 50 µM and the IC50 (HL-60 [3]) was over 50 µM. The IC50 (HUVEC) was over 50 µM.
`NC(=O)CCC(C(=O)O)N1C(=O)c2ccc3ccccc3c2C1=O` (stereo unspecified) was tested, and the IC50 (HT-29) was over 50 µM, the IC50 (DLD-1) was over 50 µM and the response, % of control at 30 µM (HL-60 [1]) was 111%. It also gave an Activity (HL-60 [2]) of 146%, an IC50 (ST486) of over 50 µM and an IC50 (HL-60 [3]) of over 50 µM. It also gave an IC50 (HUVEC) of over 50 µM.
In the case of `CN(C)CCN1C(=O)CCC(N2C(=O)c3cccc4cc(N)cc(c34)C2=O)C1=O` (stereo unspecified), the IC50 (HT-29) is reported as over 50 µM, the IC50 (DLD-1) is reported as over 50 µM and the response, % of control at 30 µM (HL-60 [1]) is reported as 47%. The Activity (HL-60 [2]) was 132%, the IC50 (ST486) was over 50 µM and the IC50 (HL-60 [3]) was over 50 µM. It also gave an IC50 (HUVEC) of over 50 µM.
Work on `CN(C)CCN1C(=O)CCC(N2C(=O)c3cc4ccccc4cc3C2=O)C1=O` (stereo unspecified) yielded an IC50 (HT-29) of over 50 µM, an IC50 (DLD-1) of over 50 µM and a response, % of control at 30 µM (HL-60 [1]) of 50%. It also gave an Activity (HL-60 [2]) of 149%, an IC50 (ST486) of over 50 µM and an IC50 (HL-60 [3]) of over 50 µM. For the same compound, the IC50 (HUVEC) was over 50 µM.
`CN(C)CCN1C(=O)CCC(N2C(=O)c3ccc4ccccc4c3C2=O)C1=O` (stereo unspecified) showed an IC50 (HT-29) of over 50 µM, an IC50 (DLD-1) of over 50 µM and a response, % of control at 30 µM (HL-60 [1]) of 59%. It also gave an Activity (HL-60 [2]) of 105%, an IC50 (ST486) of over 50 µM and an IC50 (HL-60 [3]) of over 50 µM. It also gave an IC50 (HUVEC) of over 50 µM.
In the case of `O=C1CCC(N2C(=O)c3cc4ccccc4cc3C2=O)C(=O)N1` (stereo unspecified), the IC50 (HT-29) is reported as over 50 µM, the IC50 (DLD-1) is reported as over 50 µM and the response, % of control at 30 µM (HL-60 [1]) is reported as 138%. It also gave an Activity (HL-60 [2]) of 166%, an IC50 (ST486) of over 50 µM and an IC50 (HL-60 [3]) of over 50 µM. It also gave an IC50 (HUVEC) of over 50 µM.
`O=C1CCC(N2C(=O)c3ccc4ccccc4c3C2=O)C(=O)N1` (stereo unspecified) was tested, and the IC50 (HT-29) was over 50 µM, the IC50 (DLD-1) was over 50 µM and the response, % of control at 30 µM (HL-60 [1]) was 78%. It also gave an Activity (HL-60 [2]) of 161%, an IC50 (ST486) of over 50 µM and an IC50 (HL-60 [3]) of over 50 µM. It also gave an IC50 (HUVEC) of over 50 µM.
For `O=C1CCC(N2C(=O)C(c3ccccc3)=C(c3ccccc3)C2=O)C(=O)N1` (stereo unspecified), the IC50 (HT-29) was over 50 µM, the IC50 (DLD-1) was over 50 µM and the response, % of control at 30 µM (HL-60 [1]) was 47%. The Activity (HL-60 [2]) was 147%, the IC50 (ST486) was over 50 µM and the IC50 (HL-60 [3]) was over 50 µM. It also gave an IC50 (HUVEC) of over 50 µM.
With `NC(=O)CCC(C(=O)O)N1C(=O)C(c2ccccc2)=C(c2ccccc2)C1=O` (stereo unspecified) the IC50 (HT-29) was over 50 µM, the IC50 (DLD-1) was over 50 µM and the response, % of control at 30 µM (HL-60 [1]) was 66%. It also gave an Activity (HL-60 [2]) of 146%, an IC50 (ST486) of over 50 µM and an IC50 (HL-60 [3]) of over 50 µM. For the same compound, the IC50 (HUVEC) was over 50 µM.
In the case of `O=C1CCC(n2c(=O)c3cc4c(=O)n(C5CCC(=O)NC5=O)c(=O)c4cc3c2=O)C(=O)N1` (stereo unspecified), the IC50 (HT-29) is reported as over 50 µM, the IC50 (DLD-1) is reported as over 50 µM and the response, % of control at 30 µM (HL-60 [1]) is reported as 34%. It also gave an Activity (HL-60 [2]) of 294%, an IC50 (ST486) of over 50 µM and an IC50 (HL-60 [3]) of over 50 µM. For the same compound, the IC50 (HUVEC) was over 50 µM.
`CN(C)CCN1C(=O)CCC(N2C(=O)C(c3ccccc3)=C(c3ccccc3)C2=O)C1=O` (stereo unspecified) was tested, and the IC50 (HT-29) was over 50 µM, the IC50 (DLD-1) was over 50 µM and the response, % of control at 30 µM (HL-60 [1]) was 6%. For the same compound, the Activity (HL-60 [2]) was 672%, the IC50 (ST486) was over 50 µM and the IC50 (HL-60 [3]) was over 50 µM. The IC50 (HUVEC) was over 50 µM.
`NC(=O)CCC(C(=O)O)N1C(=O)c2cccc3cccc(c23)C1=O` (stereo unspecified) showed an IC50 (HT-29) of over 50 µM, an IC50 (DLD-1) of over 50 µM and a response, % of control at 30 µM (HL-60 [1]) of 55%. For the same compound, the Activity (HL-60 [2]) was 116%, the IC50 (ST486) was over 50 µM and the IC50 (HL-60 [3]) was over 50 µM. For the same compound, the IC50 (HUVEC) was over 50 µM.
For `NC(=O)CCC(C(=O)O)N1C(=O)c2cccc3cc([N+](=O)[O-])cc(c23)C1=O` (stereo unspecified), the IC50 (HT-29) was over 50 µM, the IC50 (DLD-1) was over 50 µM and the response, % of control at 30 µM (HL-60 [1]) was 51%. The Activity (HL-60 [2]) was 86%, the IC50 (ST486) was over 50 µM and the IC50 (HL-60 [3]) was over 50 µM. It also gave an IC50 (HUVEC) of over 50 µM.
Work on `NC(=O)CCC(C(=O)O)N1C(=O)c2cccc3cc(N)cc(c23)C1=O` (stereo unspecified) yielded an IC50 (HT-29) of over 50 µM, an IC50 (DLD-1) of over 50 µM and a response, % of control at 30 µM (HL-60 [1]) of 49%. The Activity (HL-60 [2]) was 140%, the IC50 (ST486) was over 50 µM and the IC50 (HL-60 [3]) was over 50 µM. It also gave an IC50 (HUVEC) of over 50 µM.
Compound `O=C1CCC(N2C(=O)c3cccc4cccc(c34)C2=O)C(=O)N1` (stereo unspecified) has an IC50 (HT-29) of over 50 µM, an IC50 (DLD-1) of over 50 µM and a response, % of control at 30 µM (HL-60 [1]) of 49%. For the same compound, the Activity (HL-60 [2]) was 158%, the IC50 (ST486) was over 50 µM and the IC50 (HL-60 [3]) was over 50 µM. The IC50 (HUVEC) was over 50 µM.
In the case of `O=C1CCC(N2C(=O)c3ccccc3C2=O)C(=O)N1` (stereo unspecified) [THALIDOMIDE], the IC50 (HT-29) is reported as over 50 µM, the IC50 (DLD-1) is reported as over 50 µM and the response, % of control at 30 µM (HL-60 [1]) is reported as 53%. It also gave an Activity (HL-60 [2]) of 164%, an IC50 (ST486) of over 50 µM and an IC50 (HL-60 [3]) of over 50 µM. It also gave an IC50 (HUVEC) of over 50 µM.
